Values after ≈ are worked out from the molar mass of the structure shown.
How the values were obtained:
[1] = test system: Pseudomonas aeruginosa; assay: Antibacterial activity against Pseudomonas aeruginosa ATCC 25619 after 24 hrs by two-fold serial dilution method; format: functional; settings: ATCC 25619, 24 h
How it was run: (§1)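 Two-fold serial dilutions of DMSO stock in adjusted Mueller-Hinton broth, final 100 to 0.78 µg/ml. Bacteria pre-grown in nutrient broth, fungi in malt extract broth (48 h). Each 5 ml tube given 0.1 ml inoculum (1×10⁸ CFU/ml bacteria, 1×10⁶ CFU/ml fungi), incubated 37 °C 24 h. MIC taken as lowest concentration with no growth; triplicate, averaged.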

[2] = Cytotoxicity against human HCT116 cells assessed as decrease in cell viability after 48 hrs by SRB assay; format: functional, cell-based; settings: hct-116
How it was run: (§2)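 SRB assay. Cells seeded at 10⁴ per well and allowed to attach for 24 h. Exposed to 0, 5, 12.5, 25 and 50 µg/mL, triplicate wells per dose, for 48 h at 37 °C in 5% CO₂. Cells fixed and SRB-stained; excess dye removed with acetic acid, bound dye recovered in Tris-EDTA and read on an ELISA reader. IC50 read from the surviving-fraction curve.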

[3] = test system: Micrococcus luteus; assay: Antibacterial activity against Sarcina lutea after 24 hrs by two-fold serial dilution method; format: functional; how it was run: as §1
[4] = Cytotoxicity against human PC3 cells assessed as decrease in cell viability after 48 hrs by SRB assay; format: functional, cell-based; settings: pc-3; how it was run: as §2
[5] = test system: Micrococcus luteus; assay: Antibacterial activity against Micrococcus luteus ATCC 10240 after 24 hrs by two-fold serial dilution method; format: functional; settings: ATCC 10240, 24 h; how it was run: as §1
[6] = Cytotoxicity against human HepG2 cells assessed as decrease in cell viability after 48 hrs by SRB assay; format: functional, cell-based; how it was run: as §2
[7] = test system: Human alphaherpesvirus 1; assay: Antiviral activity against HSV1 infected in African green monkey Vero cells by plaque formation assay; format: functional; parameters: concentration or dose not given beside the values
[8] = Cytotoxicity against human MCF7 cells assessed as decrease in cell viability after 48 hrs by SRB assay; format: functional, cell-based; parameters: unit not given here; how it was run: as §2
[9] = test system: Aspergillus niger; assay: Antifungal activity against Aspergillus niger at 5 mg after 24 hrs by agar well diffusion assay; format: functional; settings: read-out: DIZ
How it was run: (§3)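 Agar well diffusion. 100 µL inoculum (1×10⁸ CFU/mL bacteria, 1×10⁶ CFU/mL yeast) spread on nutrient agar (bacteria) or Sabouraud dextrose agar (fungi). 10 mm wells loaded with 100 µL of 5 mg/mL compound in DMSO. DMSO as negative control. Erythromycin (bacteria) or […] (fungi) at 5 mg/ml as standards. Plates incubated 24 h at 37 °C. Inhibition zone diameter (mm) measured, mean of triplicate.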

[10] = test system: Micrococcus luteus; assay: Antibacterial activity against Sarcina lutea at 5 mg after 24 hrs by agar well diffusion assay; format: functional; settings: read-out: DIZ; how it was run: as §3
[11] = test system: Bacillus pumilus; assay: Antibacterial activity against Bacillus pumilus after 24 hrs by two-fold serial dilution method; format: functional; how it was run: as §1
[12] = test system: Micrococcus luteus; assay: Antibacterial activity against Micrococcus luteus ATCC 10240 at 5 mg after 24 hrs by agar well diffusion assay; format: functional; settings: ATCC 10240, 24 h, read-out: DIZ; how it was run: as §3
[13] = test system: Bacillus pumilus; assay: Antibacterial activity against Bacillus pumilus at 5 mg after 24 hrs by agar well diffusion assay; format: functional; settings: read-out: DIZ; how it was run: as §3
[14] = test system: Hepatovirus A; assay: Antiviral activity against Hepatitis A virus infected in African green monkey Vero cells by plaque formation assay; format: functional; parameters: concentration or dose not given beside the values
[15] = test system: Candida albicans; assay: Antifungal activity against Candida albicans IMRU 3669 after 24 hrs by two-fold serial dilution method; format: functional; settings: IMRU 3669, 24 h; how it was run: as §1
[16] = test system: Bacillus subtilis; assay: Antibacterial activity against Bacillus subtilis NCTC 10400 at 5 mg after 24 hrs by agar well diffusion assay; format: functional; settings: NCTC 10400, 24 h, read-out: DIZ; how it was run: as §3
[17] = test system: Coxsackievirus B4; assay: Antiviral activity against human Coxsackie virus B4 infected in African green monkey Vero cells by plaque formation assay; format: functional; parameters: concentration or dose not given beside the values
[18] = test system: Escherichia coli; assay: Antibacterial activity against Escherichia coli ATCC 10536 at 5 mg after 24 hrs by agar well diffusion assay; format: functional; settings: ATCC 10536, 24 h, read-out: DIZ; how it was run: as §3
[19] = test system: Pseudomonas aeruginosa; assay: Antibacterial activity against Pseudomonas aeruginosa ATCC 25619 at 5 mg after 24 hrs by agar well diffusion assay; format: functional; settings: ATCC 25619, 24 h, read-out: DIZ; how it was run: as §3
[20] = test system: Candida albicans; assay: Antifungal activity against Candida albicans IMRU 3669 at 5 mg after 24 hrs by agar well diffusion assay; format: functional; settings: IMRU 3669, 24 h, read-out: DIZ; how it was run: as §3
[21] = Antifungal activity against Penicillium chrysogenum at 5 mg after 24 hrs by agar well diffusion assay; format: functional; how it was run: as §3

Row | Compound | MIC [1] | IC50 [2] | MIC [3] | IC50 [4] | MIC [5] | IC50 [6] | Activity [7] | IC50 [8] | zone of inhibition at 5000 µg/disc [9] | zone of inhibition at 5000 µg/disc [10] | MIC [11] | zone of inhibition at 5000 µg/disc [12] | zone of inhibition at 5000 µg/disc [13] | Activity [14] | MIC [15] | zone of inhibition at 5000 µg/disc [16] | Activity [17] | zone of inhibition at 5000 µg/disc [18] | zone of inhibition at 5000 µg/disc [19] | zone of inhibition at 5000 µg/disc [20] | also measured
1 | COc1ccc(OC)c(N2C(=O)N(c3ccc(SC)cc3)C(=N)C2=S)c1 | 0.78 µg/mL (≈ 2.01 µM) | 0.05 µg | 6.25 µg/mL (≈ 16.1 µM) | 0.047 µg | 6.25 µg/mL (≈ 16.1 µM) | 0.029 µg | 85.7% | 0.028 | 20 mm | 31 mm | 6.25 µg/mL (≈ 16.1 µM) | 17 mm | 20 mm | 0% | 6.25 µg/mL (≈ 16.1 µM) | 29 mm | 18.5% | 29 mm | 25 mm | 27 mm | inhibition zone (IZ) [21]: 22 mm
2 | Cc1ccc(F)cc1N1C(=N)C(=S)N(c2cc(Cl)cc(Cl)c2)C1=O | 3.12 µg/mL (≈ 8.16 µM) | 0.034 µg | 3.12 µg/mL (≈ 8.16 µM) | 0.064 µg | 6.25 µg/mL (≈ 16.4 µM) | 0.05 µg | 45.3% | 0.011 | 22 mm | 24 mm | 6.25 µg/mL (≈ 16.4 µM) | 20 mm | 21 mm | 20.6% | 6.25 µg/mL (≈ 16.4 µM) | 20 mm | 31.1% | 18 mm | 22 mm | 18 mm | inhibition zone (IZ) [21]: 21 mm
3 | CSc1ccc(N2C(=N)C(=S)N(c3cc(Cl)cc(Cl)c3)C2=O)cc1 | 0.78 µg/mL (≈ 1.97 µM) | 0.031 µg | 6.25 µg/mL (≈ 15.8 µM) | 0.049 µg | 6.25 µg/mL (≈ 15.8 µM) | 0.029 µg | 3.4% | 0.018 | 19 mm | 26 mm | 6.25 µg/mL (≈ 15.8 µM) | 18 mm | 25 mm | 0% | 6.25 µg/mL (≈ 15.8 µM) | 24 mm | 0% | 23 mm | 21 mm | 25 mm | inhibition zone (IZ) [21]: 20 mm
